Here are results for two compounds from ChEMBL document CHEMBL3525946, “Species comparison of in vivo P-glycoprotein-mediated brain efflux using mdr1a-deficient rats and mice” (Drug Metab Dispos, 2012).

Data set [1] in a line: Percentage unbound in Crl:NMRI(Han) mouse plasma at 1 uM after 5 hrs by equilibrium dialysis method. It is filed as ADME, cell-free. Put shortly:
(§1)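 Equilibrium dialysis (12-14 kDa membrane) of plasma or brain homogenate from naïve male Sprague-Dawley rats or Crl:NMRI(Han) mice. Donor side spiked to 1 µM final; receiver phosphate buffer pH 7.4; 37°C for 5 h. Buffer phase quantified by LC-MS. Brain fu corrected for homogenate dilution to intact tissue. Mean of two independent determinations.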

Data set [2] is described as follows: Total plasma concentration in wild type Sprague-Dawley rat expressing Abcb1a at 9 mg/kg/day administered through continuous minipump treatment for 3 days by UPLC-MS analysis. The format is ADME, organism-based. The note with it: other: continuous minipump. A digest of the protocol: (§2)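 Drug was infused subcutaneously by osmotic minipump for 3 days to steady state, at 1 µl/h in mice and 10 µl/h in rats, with doses derived from body weight and delivery rate. Animals were decapitated. Plasma came from EDTA trunk blood spun at 5000 g for 10 min at 4 °C. Whole brain was homogenised 1:4 in 70% acetonitrile and the supernatant kept. Samples were protein-precipitated with internal standard and analysed by UPLC. n=3-5, mean ± SEM.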

Data set [3] in a line: Total drug level in wild type Sprague-Dawley rat brain expressing Abcb1a at 9 mg/kg/day administered through continuous minipump treatment for 3 days by UPLC-MS analysis. It is filed as ADME, organism-based. The settings on record: other: continuous minipump, read-out: Drug uptake. Put shortly: as §2
Data set [4] is described as follows: Total plasma concentration in mdr1a-deficient rat at 9 mg/kg/day administered through continuous minipump treatment for 3 days by UPLC-MS analysis. It is filed as ADME, organism-based. The settings on record: other: continuous minipump. A digest of the protocol: as §2
Data set [5] can be described thus: Total drug level in mdr1a-deficient rat brain at 9 mg/kg/day administered through continuous minipump treatment for 3 days by UPLC-MS analysis. The format is ADME, organism-based. The settings on record: other: continuous minipump, read-out: Drug uptake. Put shortly: as §2
The nature of data set [6]: Total plasma concentration in wild type Crl:CF1 mouse expressing Abcb1a mutant at 6 mg/kg/day administered through continuous minipump treatment for 3 days by UPLC-MS analysis. The format is ADME, organism-based. The settings on record: other: continuous minipump. Put shortly:
(§3)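 Subcutaneous osmotic minipump infusion for 3 days to steady state, implanted under isoflurane (rats 10 µl/h, mice 1 µl/h). Mdr1a-deficient (SD-Abcb1a knockout rats; Crl:CF1-Abcb1a mutant mice) and wild-type animals, n=3-5 per group. After decapitation, EDTA plasma and whole brain (homogenized 1:4 in 70% acetonitrile) were precipitated with internal standard. Parent and metabolites quantified by UPLC-MS. Mean ± SEM.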

Data set [7] is described as follows: Total drug level in wild type Crl:CF1 mouse brain expressing Abcb1a mutant at 6 mg/kg/day administered through continuous minipump treatment for 3 days by UPLC-MS analysis. It is filed as ADME, organism-based. The settings on record: other: continuous minipump, read-out: Drug uptake. Put shortly:
as §3

Data set [8] in a line: Total plasma concentration in mdr1a-deficient mouse at 6 mg/kg/day administered through continuous minipump treatment for 3 days by UPLC-MS analysis. It is filed as ADME, organism-based. The settings on record: other: continuous minipump. Put shortly: as §3
A short description of data set [9]: Total drug level in mdr1a-deficient mouse brain at 6 mg/kg/day administered through continuous minipump treatment for 3 days by UPLC-MS analysis. The note with it: other: continuous minipump, read-out: Drug uptake. The format is ADME, organism-based. A digest of the protocol:
as §3

A short description of data set [10]: Percentage unbound in Sprague-Dawley rat plasma at 1 uM after 5 hrs by equilibrium dialysis method. It is filed as ADME, cell-free. Put shortly:
as §1
In general terms: In equilibrium dialysis only unbound substance equilibrates across the membrane.

A short description of data set [11]: Percentage unbound in Sprague-Dawley rat brain at 1 uM after 5 hrs by equilibrium dialysis method. It is filed as ADME, tissue-based. A digest of the protocol: as §1
A short description of data set [12]: Percentage unbound in Crl:NMRI(Han) mouse brain at 1 uM after 5 hrs by equilibrium dialysis method. It is filed as ADME, tissue-based. Put shortly: as §1
Data set [13] in a line: Total plasma concentration in wild type Sprague-Dawley rat expressing Abcb1a treated with venlafaxine at 9 mg/kg/day administered through continuous minipump treatment for 3 days by UPLC-MS analysis. The note with it: other: continuous minipump. The format is ADME, organism-based. Put shortly: as §3
The nature of data set [14]: Total drug level in wild type Sprague-Dawley rat brain expressing Abcb1a treated with venlafaxine at 9 mg/kg/day administered through continuous minipump treatment for 3 days by UPLC-MS analysis. It is filed as ADME, organism-based. The settings on record: other: continuous minipump, read-out: Drug uptake. Put shortly: as §3
Data set [15] is described as follows: Total brain to plasma partition coefficient of the compound in wild type Sprague-Dawley rat expressing Abcb1a treated with venlafaxine at 9 mg/kg/day administered through continuous minipump treatment for 3 days. The note with it: brain and plasma, other: continuous minipump. The format is ADME, organism-based. A digest of the protocol:
(§4)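 Kp is total brain concentration divided by total plasma concentration at steady state. Measured after a 3-day subcutaneous osmotic minipump infusion in mdr1a-deficient or wild-type rats or mice, n=3-5. Concentrations determined by UPLC-MS in plasma and in whole-brain homogenate (70% acetonitrile). Mean ± SEM.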

A short description of data set [16]: Total plasma concentration in mdr1a-deficient rat treated with venlafaxine at 9 mg/kg/day administered through continuous minipump treatment for 3 days by UPLC-MS analysis. The format is ADME, organism-based. The note with it: other: continuous minipump. Put shortly:
as §3

Data set [17] can be described thus: Total drug level in mdr1a-deficient rat brain treated with venlafaxine at 9 mg/kg/day administered through continuous minipump treatment for 3 days by UPLC-MS analysis. It is filed as ADME, organism-based. The note with it: other: continuous minipump, read-out: Drug uptake. Put shortly:
as §3

The nature of data set [18]: Total brain to plasma partition coefficient of the compound in mdr1a-deficient rat treated with venlafaxine at 9 mg/kg/day administered through continuous minipump treatment for 3 days. It is filed as ADME, organism-based. The settings on record: brain and plasma, other: continuous minipump. Put shortly:
as §4

A short description of data set [19]: Total plasma concentration in mdr1a-deficient mouse treated with venlafaxine at 12 mg/kg/day administered through continuous minipump treatment for 3 days by UPLC-MS analysis. It is filed as ADME, organism-based. The settings on record: other: continuous minipump. Put shortly:
as §3

The nature of data set [20]: Total drug level in mdr1a-deficient mouse brain treated with venlafaxine at 12 mg/kg/day administered through continuous minipump treatment for 3 days by UPLC-MS analysis. It is filed as ADME, organism-based. The settings on record: other: continuous minipump, read-out: Drug uptake. Put shortly:
as §3

Data set [21] in a line: Total brain to plasma partition coefficient of the compound in mdr1a-deficient mouse treated with venlafaxine at 12 mg/kg/day administered through continuous minipump treatment for 3 days. The format is ADME, organism-based. The settings on record: other: continuous minipump. Put shortly: as §4
Data set [22] is described as follows: Total plasma concentration in wild type Crl:CF1 mouse expressing Abcb1a mutant treated with venlafaxine at 12 mg/kg/day administered through continuous minipump treatment for 3 days by UPLC-MS analysis. The settings on record: other: continuous minipump. It is filed as ADME, organism-based. Put shortly: as §3
A short description of data set [23]: Total drug level in wild type Crl:CF1 mouse brain expressing Abcb1a mutant treated with venlafaxine at 12 mg/kg/day administered through continuous minipump treatment for 3 days by UPLC-MS analysis. The format is ADME, organism-based. The note with it: other: continuous minipump, read-out: Drug uptake. Put shortly:
as §3

Data set [24] in a line: Total brain to plasma partition coefficient of the compound in wild type Crl:CF1 mouse expressing Abcb1a mutant treated with venlafaxine at 12 mg/kg/day administered through continuous minipump treatment for 3 days. The format is ADME, organism-based. The note with it: other: continuous minipump. Put shortly: as §4
Data set [25] is described as follows: Unbound brain to plasma partition coefficient of the compound in wild type Sprague-Dawley rat expressing Abcb1a treated with venlafaxine at 9 mg/kg/day administered through continuous minipump treatment for 3 days. It is filed as ADME, organism-based. The note with it: other: continuous minipump, read-out: K(p,uu,brain). A digest of the protocol: (§5)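 Kp,uu is (Cbrain,total × fu,brain)/(Cplasma,total × fu,plasma). Total concentrations were measured at steady state after a 3-day subcutaneous minipump infusion in knockout or wild-type animals. Species-matched free fractions came from 5 h, 37°C equilibrium dialysis at 1 µM in naïve plasma and brain homogenate.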

Data set [26] in a line: Unbound brain to plasma partition coefficient of the compound in mdr1a-deficient Sprague-Dawley rat treated with venlafaxine at 9 mg/kg/day administered through continuous minipump treatment for 3 days. The settings on record: other: continuous minipump, read-out: K(p,uu,brain). The format is ADME, organism-based. Put shortly:
as §5

Data set [27] in a line: Unbound brain to plasma partition coefficient of the compound in wild type Crl:CF1 mouse expressing Abcb1a mutant treated with venlafaxine at 12 mg/kg/day administered through continuous minipump treatment for 3 days. The note with it: other: continuous minipump, read-out: K(p,uu,brain). It is filed as ADME, organism-based. A digest of the protocol:
as §5

The nature of data set [28]: Unbound brain to plasma partition coefficient of the compound in mdr1a-deficient mouse treated with venlafaxine at 12 mg/kg/day administered through continuous minipump treatment for 3 days. The note with it: other: continuous minipump, read-out: K(p,uu,brain). The format is ADME, organism-based. Put shortly:
as §5

In general, fraction unbound refers to free concentration divided by total concentration. For `Br.CN(C)CCCC1(c2ccc(F)cc2)OCc2cc(C#N)ccc21` (configuration not stated) [CITALOPRAM HYDROBROMIDE], the fraction unbound at 5 h, 1 µM came out at 0.32 in data set [1], 0.5 in [10], 0.031 in data set [11] and 0.035 in data set [12]. The concentration at 72 h stood at 27 ng/mL in [2]; 265 ng/g in [3]; 35 ng/mL in data set [4]; 1200 ng/g in [5]; 8.8 ng/mL in data set [6]; 191 ng/g in data set [7]. Further, the concentration at 72 h in data set [8] amounted to 8.2 ng/mL; in data set [9], 361 ng/g.
By Kp is commonly meant the ratio of the level in a tissue or fluid to that in plasma or blood. Turning to `CNCC(c1ccc(OC)cc1)C1(O)CCCCC1` (configuration not stated) [N-DESMETHYLVENLAFAXINE], the fraction unbound at 5 h, 1 µM came out at 0.8 in data set [1], 0.32 in data set [10], 0.08 in data set [11] and 0.16 in [12]. The concentration at 72 h in [13] is 6.8 ng/mL; in [14] it was 9.3 ng/g; in data set [16] it was 10 ng/mL; in data set [17] it was 79 ng/g; in [19] it was 11 ng/mL; in [20] it was 77 ng/g. The figures for the concentration at 72 h in data set [22] and in data set [23] were 17 ng/mL and 25 ng/g, respectively. Further, the Kp at 72 h amounted to 1.4 in data set [15], 8.9 in [18], 7 in data set [21] and 1.5 in [24]. Further, the Kp uu at 72 h in [25] was determined as 0.34; in [26], 2; in data set [27] it was 0.29; in data set [28], 1.4.
